Calls of active or inactive are those of the source. The calls are words filed in the database; no cut-off is given here. Non-standard residues stand in square brackets, D forms with d. Residues, ends and D or L forms follow the SMILES beside them. Phe(3-Ph) = N[C@@H](Cc1cccc(-c2ccccc2)c1)C(=O)O; Phe(2-Ph) = N[C@@H](Cc1ccccc1-c1ccccc1)C(=O)O; Bip = N[C@@H](Cc1ccc(-c2ccccc2)cc1)C(=O)O; Dmt = Cc1cc(O)cc(C)c1C[C@H](N)C(=O)O

The IC20 is the point of the concentration-response curve where the effect stands at 20%. A word on the IC50: it is the concentration that inhibits the measured activity by half. In general, EC50 refers to the concentration giving half of the maximal effect. As a reminder, the Emax is the greatest response seen or fitted, relative to the assay's reference.

One assay is filed under the species Mus musculus. Kind of assay: Selectivity ratio of IC50 for mouse Flag-tagged delta-opioid receptor to IC50 for mouse Flag-tagged mu-opioid receptor.
For assay [1], the target named is Delta-type opioid receptor (Mus musculus) (UniProt P32300). Kind of assay: Partial agonist activity at delta-opioid receptor in mouse vasa deferens assessed as inhibition of electrically induced contractions. The assay is classed as functional.
In assay [2] the target is T1, Delta-type opioid receptor (Mus musculus, UniProt P32300). The assay can be described thus: Displacement of [125I]-Deltorphin 2 from mouse Flag-tagged delta-opioid receptor expressed in HEK293 cell membranes after 60 mins by gamma counting. For orientation: Loss of bound radioactivity is the signal in a displacement assay; it reports binding, not function.
The target of assay [3] is Mu-type opioid receptor (Mus musculus, UniProt P42866). Kind of assay: Displacement of [125I]-DAMGO from mouse Flag-tagged mu-opioid receptor expressed in HEK293 cell membranes after 60 mins by gamma counting.
The target in assay [4] is Mu-type opioid receptor (Cavia porcellus) (UniProt P97266). The assay can be described thus: Antagonist activity at mu-opioid receptor in guinea pig ileum assessed as effect on electrically induced contractions. It is filed as functional.
The target of assay [5] is Mu-type opioid receptor (Cavia porcellus, UniProt P97266). The assay can be described thus: Agonist activity at mu-opioid receptor in guinea pig ileum assessed as inhibition of electrically induced contractions. It is filed as functional.
For assay [6], the species on record is Rattus norvegicus. Kind of assay: Antinociceptive activity in Sprague-Dawley rat model of thermal-induced nociception assessed as increase in latency to tail withdrawal at 1 nmol, it measured at every 10 mins for 1 hr by tail flick assay. It is filed as functional, organism-based. A digest of the protocol: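 Compound given intrathecally to rats; tail-flick test measured withdrawal response to a thermal stimulus.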

Assay [7] has as its target Delta-type opioid receptor (Rattus norvegicus, UniProt P33533). Kind of assay: Agonist activity at rat delta-opioid receptor expressed in HEK293 cells co-expressing Rluc2-EPAC-GFP10 biosenser assessed as inhibition of forskolin-induced cAMP level after 10 mins by fluorescence based assay. The assay is classed as functional, cell-based. (In general: Cyclic AMP is a second messenger, typically raised through Gs and lowered through Gi signalling.)

Assay [8] deals with Mu-type opioid receptor (Rattus norvegicus, UniProt P33535). Kind of assay: Agonist activity at rat mu-opioid receptor expressed in HEK293 cells co-expressing Rluc2-EPAC-GFP10 biosenser assessed as inhibition of forskolin-induced cAMP level after 10 mins by fluorescence based assay. The assay is classed as functional, cell-based.
Assay [9] deals with T1, Delta-type opioid receptor. Kind of assay: Agonist activity at delta-opioid receptor in mouse vasa deferens assessed as inhibition of electrically induced contractions. It is filed as functional.
Assay [10] is filed under the species Rattus norvegicus. The assay can be described thus: Potency index, ratio of antinociceptive activity of DAMGO to antinociceptive activity of compound in Sprague-Dawley rat model of thermal-induced nociception by tail flick assay. The assay is classed as functional. On the technique in general: Hot-plate and tail-flick tests time the reaction to a heat stimulus.

For assay [11], the target named is Delta-type opioid receptor (Rattus norvegicus) (UniProt P33533). Kind of assay: Partial agonist activity at rat delta-opioid receptor expressed in HEK293 cells co-expressing Rluc2-EPAC-GFP10 biosenser assessed as inhibition of forskolin-induced cAMP level after 10 mins by fluorescence based assay. It is filed as functional, cell-based.
Assay [12] addresses Mu-type opioid receptor (Cavia porcellus) (UniProt P97266). Kind of assay: Potency index, ratio of DAMGO IC50 to compound IC50 for mu-opioid receptor in guinea pig ileum.
Assay [13] deals with Mu-type opioid receptor (Rattus norvegicus) (UniProt P33535). Kind of assay: Potency index, ratio of DAMGO EC50 to compound EC50 for rat mu-opioid receptor expressed in HEK293 cells co-expressing Rluc2-EPAC-GFP10 biosenser by cAMP accumulation assay. It is filed as functional, cell-based.
Sequence of Mu-type opioid receptor (Rattus norvegicus) (P33535 whole entry): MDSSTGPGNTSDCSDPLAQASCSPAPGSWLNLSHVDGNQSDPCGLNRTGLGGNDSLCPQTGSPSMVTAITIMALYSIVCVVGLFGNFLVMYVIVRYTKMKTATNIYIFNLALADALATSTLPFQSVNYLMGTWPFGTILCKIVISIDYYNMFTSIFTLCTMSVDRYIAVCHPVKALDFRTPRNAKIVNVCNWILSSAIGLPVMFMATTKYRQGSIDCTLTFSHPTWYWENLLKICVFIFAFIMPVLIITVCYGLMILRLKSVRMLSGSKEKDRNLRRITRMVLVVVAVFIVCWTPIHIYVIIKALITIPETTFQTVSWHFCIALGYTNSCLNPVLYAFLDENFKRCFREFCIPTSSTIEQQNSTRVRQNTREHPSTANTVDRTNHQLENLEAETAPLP

Sequence of Delta-type opioid receptor (Rattus norvegicus, UniProt P33533) (P33533 whole entry): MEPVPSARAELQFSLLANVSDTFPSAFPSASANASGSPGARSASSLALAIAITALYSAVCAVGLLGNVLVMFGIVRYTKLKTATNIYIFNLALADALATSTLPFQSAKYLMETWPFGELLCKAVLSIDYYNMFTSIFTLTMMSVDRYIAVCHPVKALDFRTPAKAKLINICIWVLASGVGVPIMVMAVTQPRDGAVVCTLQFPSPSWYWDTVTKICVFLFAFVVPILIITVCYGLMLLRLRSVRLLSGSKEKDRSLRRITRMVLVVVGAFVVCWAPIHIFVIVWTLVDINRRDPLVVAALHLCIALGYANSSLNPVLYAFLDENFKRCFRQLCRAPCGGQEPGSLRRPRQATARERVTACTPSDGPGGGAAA
Sequence of Mu-type opioid receptor (Mus musculus, UniProt P42866) (P42866 whole entry): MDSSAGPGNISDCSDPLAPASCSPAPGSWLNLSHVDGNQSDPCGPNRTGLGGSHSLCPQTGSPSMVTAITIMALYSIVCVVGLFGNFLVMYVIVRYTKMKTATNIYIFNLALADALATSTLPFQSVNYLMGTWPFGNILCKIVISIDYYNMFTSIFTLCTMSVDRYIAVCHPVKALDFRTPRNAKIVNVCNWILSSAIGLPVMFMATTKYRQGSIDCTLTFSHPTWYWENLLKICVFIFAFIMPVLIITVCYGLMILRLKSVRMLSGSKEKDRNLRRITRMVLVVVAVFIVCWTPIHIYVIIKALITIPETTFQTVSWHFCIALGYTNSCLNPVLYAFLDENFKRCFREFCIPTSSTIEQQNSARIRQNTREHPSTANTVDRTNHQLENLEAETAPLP
Sequence of Mu-type opioid receptor (Rattus norvegicus, UniProt P33535) (P33535 whole entry): as the sequence (P33535 whole entry) above
Sequence of Mu-type opioid receptor (Cavia porcellus, UniProt P97266) (P97266 whole entry): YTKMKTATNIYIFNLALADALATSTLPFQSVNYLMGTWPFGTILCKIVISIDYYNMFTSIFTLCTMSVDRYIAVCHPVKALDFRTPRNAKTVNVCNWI
Sequence of Mu-type opioid receptor (Cavia porcellus) (P97266 whole entry): as above
Sequence of Delta-type opioid receptor (Mus musculus) (P32300 whole entry): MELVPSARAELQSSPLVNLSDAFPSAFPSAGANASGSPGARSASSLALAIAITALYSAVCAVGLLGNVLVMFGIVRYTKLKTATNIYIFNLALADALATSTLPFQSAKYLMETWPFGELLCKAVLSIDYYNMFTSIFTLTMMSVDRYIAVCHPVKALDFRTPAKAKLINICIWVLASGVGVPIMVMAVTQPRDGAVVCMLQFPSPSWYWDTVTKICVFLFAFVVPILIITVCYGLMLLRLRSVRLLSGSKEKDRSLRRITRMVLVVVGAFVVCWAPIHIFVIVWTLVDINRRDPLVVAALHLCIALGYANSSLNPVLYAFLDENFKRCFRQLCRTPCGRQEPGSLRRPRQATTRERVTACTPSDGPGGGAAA
T1 sequence (P32300 whole entry): as above
Sequence of Delta-type opioid receptor (Rattus norvegicus) (P33533 whole entry): as the sequence (P33533 whole entry) above

Regarding `Cc1cc(O)cc(C)c1C[C@H](N)C(=O)N[C@H](CCCNC(=N)N)C(=O)N[C@@H](Cc1ccc(-c2ccsc2)cc1)C(=O)NCC(N)=O`, the Ratio IC50 in the assay filed under Mus musculus came out at 61. The 20% effect concentration (IC20) in assay [1] came to 3960 nM. Moreover, the results for the IC50 (in assay [2]; at Mu-type opioid receptor [3]) were 309 nM and 5.04 nM, respectively. In addition, the Ke in assay [4] was 138 nM.
Taken in the same sequence, the figures for `Cc1cc(O)cc(C)c1C[C@H](N)C(=O)N[C@H](CCCNC(=N)N)C(=O)N[C@@H](Cc1ccc(-c2ccccc2)cc1)C(=O)NCC(N)=O` (H-[Dmt][dR][Bip]G-NH2) were 6, 3090 nM, 42.3 nM, 7.08 nM and 114 nM.
For the compound `Cc1cc(O)cc(C)c1C[C@H](N)C(=O)N[C@H](CCCNC(=N)N)C(=O)N[C@@H](Cc1cccc(-c2ccccc2)c1)C(=O)NCC(N)=O` (H-[Dmt][dR][Phe(3-Ph)]G-NH2), the Ratio IC50 in the assay filed under Mus musculus was determined as 316. The results for the half-inhibitory concentration (IC50) (at Mu-type opioid receptor [5]; in assay [2]; on Mu-type opioid receptor [3]) were 61.7 nM, 269 nM and 0.85 nM, respectively. For the same compound, the IC40 in [1] was 117 nM.
For the compound `CC(C)=Cc1ccccc1C[C@H](NC(=O)[C@@H](CCCNC(=N)N)NC(=O)[C@@H](N)Cc1c(C)cc(O)cc1C)C(=O)NCC(N)=O`, the Ratio IC50 in the assay listed under Mus musculus came out at 1030. Further, the result in the assay listed under Rattus norvegicus [6] was Active. Besides, the concentration for a half-maximal effect (EC50) amounted to 19.4 nM in [7] and 0.1 nM at Mu-type opioid receptor [8]. Besides, the IC50 turned out to be 0.701 nM on Mu-type opioid receptor [5], 585 nM in [2], 0.57 nM on Mu-type opioid receptor [3] and 0.63 nM in assay [9]. Also, the Ratio in the assay filed under Rattus norvegicus [10] is reported as 10.
For `C=Cc1cccc(C[C@H](NC(=O)[C@@H](CCCNC(=N)N)NC(=O)[C@@H](N)Cc2c(C)cc(O)cc2C)C(=O)NCC(N)=O)c1`, in the assay filed under Mus musculus, the Ratio IC50 amounted to 359. Also, the IC50 on Mu-type opioid receptor [5] came to 1.43 nM; in [2], 165 nM; at Mu-type opioid receptor [3], 0.46 nM; in assay [9], 9.74 nM.
Take `Cc1cc(O)cc(C)c1C[C@H](N)C(=O)N[C@H](C)C(=O)N[C@@H](Cc1ccccc1-c1ccccc1)C(=O)NCC(N)=O` (H-[Dmt][dA][Phe(2-Ph)]G-NH2): the Ratio IC50 in the assay filed under Mus musculus stood at 57. In the assay filed under Rattus norvegicus [6], the outcome was Active. For the same compound, the EC50 in [7] was found to be 4.9 nM; at Mu-type opioid receptor [8], 0.12 nM. Moreover, the IC50 is 1.6 nM at Mu-type opioid receptor [5], 19.8 nM in [2], 0.35 nM on Mu-type opioid receptor [3] and 2.6 nM in [9]. Also, in the assay filed under Rattus norvegicus [10], the Ratio came to 10.
`C[C@@H](NC(=O)[C@@H](N)Cc1ccc(O)cc1)C(=O)NCC(=O)N(C)[C@@H](Cc1ccccc1)C(=O)NCCO` [DAMGO]: the IC50 at Mu-type opioid receptor [5] stood at 28.3 nM.
For the compound `CC(C)[C@H](NC(=O)[C@H](CCC(=O)O)NC(=O)[C@H](Cc1ccccc1)NC(=O)[C@@H](C)NC(=O)[C@@H](N)Cc1ccc(O)cc1)C(=O)N[C@H](C(=O)NCC(=O)O)C(C)C` [DELTORPHIN], the EC50 in assay [7] was determined as 0.1 nM. In addition, the values for the IC50 at Mu-type opioid receptor [5] and at Mu-type opioid receptor [3] were 854 nM and 627 nM, respectively.
As for `Cc1cc(O)cc(C)c1C[C@H](N)C(=O)N[C@H](C)C(=O)N[C@@H](Cc1ccccc1-c1ccsc1)C(=O)NCC(N)=O`, the Ratio IC50 in the assay listed under Mus musculus is 4. Moreover, the Emax in assay [11] amounted to 70%. Moreover, the EC50 in assay [7] amounted to 56 nM; at Mu-type opioid receptor [8], 34.8 nM. Further, the IC50 at Mu-type opioid receptor [5] was found to be 1.27 nM; in [2], 687 nM; on Mu-type opioid receptor [3] it was 240 nM; in [9], 2.16 nM.
In the case of `Cc1cc(O)cc(C)c1C[C@H](N)C(=O)N[C@H](CCCNC(=N)N)C(=O)N[C@@H](Cc1ccccc1-c1ccsc1)C(=O)NCC(N)=O`, the Ratio IC50 in the assay filed under Mus musculus was 431. The EC50 in assay [7] was determined as 49 nM; on Mu-type opioid receptor [8] it was 0.04 nM. For the same compound, the IC50 amounted to 1.54 nM on Mu-type opioid receptor [5], 625 nM in assay [2], 1.45 nM on Mu-type opioid receptor [3] and 2.75 nM in assay [9].
In the case of `C=Cc1ccccc1C[C@H](NC(=O)[C@@H](CCCNC(=N)N)NC(=O)[C@@H](N)Cc1c(C)cc(O)cc1C)C(=O)NCC(N)=O`, the Ratio IC50 was 38 in the assay filed under Mus musculus and 70 in assay [12]. Further, the EC50 in assay [7] is 7 nM; at Mu-type opioid receptor [8], 0.012 nM. Also, the IC50 at Mu-type opioid receptor [5] was 0.389 nM; in assay [2], 18 nM; at Mu-type opioid receptor [3] it was 0.47 nM; in assay [9], 0.406 nM. Besides, in [13], the Ratio EC50 amounted to 20.
In the case of `C=Cc1ccccc1C[C@H](NC(=O)[C@@H](C)NC(=O)[C@@H](N)Cc1c(C)cc(O)cc1C)C(=O)NCC(N)=O`, the Ratio IC50 in the assay filed under Mus musculus came out at 32. Also, the EC50 in [7] was found to be 5.8 nM; at Mu-type opioid receptor [8] it was 0.006 nM. The IC50 stood at 1.18 nM on Mu-type opioid receptor [5], 8 nM in assay [2], 0.25 nM at Mu-type opioid receptor [3] and 2.81 nM in assay [9].
In the case of `Cc1cc(O)cc(C)c1C[C@H](N)C(=O)N[C@H](CCCNC(=N)N)C(=O)N[C@@H](Cc1ccccc1-c1ccccc1)C(=O)NCC(N)=O`, the Ratio IC50 in the assay filed under Mus musculus was determined as 38. The IC50 at Mu-type opioid receptor [5] is 3.47 nM; in [2], 20.3 nM; at Mu-type opioid receptor [3], 0.54 nM; in [9], 6.99 nM.
Taken in the same sequence, the figures for `C=Cc1ccc(C[C@H](NC(=O)[C@@H](CCCNC(=N)N)NC(=O)[C@@H](N)Cc2c(C)cc(O)cc2C)C(=O)NCC(N)=O)cc1` were 777, 24.1 nM, 1410 nM, 1.82 nM and 430 nM.
Consider `Cc1cc(O)cc(C)c1C[C@H](N)C(=O)N[C@H](CCCNC(=N)N)C(=O)N[C@@H](Cc1cccc(-c2ccsc2)c1)C(=O)NCC(N)=O`, for which the Ratio IC50 in the assay listed under Mus musculus turned out to be 583. Moreover, the results for the IC50 (on Mu-type opioid receptor [5]; in assay [2]; on Mu-type opioid receptor [3]) were 30.4 nM, 601 nM and 1.03 nM, respectively. Besides, the IC35 in assay [1] stood at 52.8 nM.

These data come from ChEMBL document CHEMBL4118228, “Chemical space screening around Phe3 in opioid peptides: Modulating µ versus δ agonism by Suzuki-Miyaura cross-couplings” (Bioorg Med Chem Lett, 2018).
